Laboratory results as given in ChEMBL document CHEMBL4229344 (Eur J Med Chem, 2018).
pIC50: −log10 of the molar value. The source made the active and inactive calls. The calls are words filed in the database; no cut-off is given here.

What was measured:
[1] = molecular target: Mast/stem cell growth factor receptor Kit (Homo sapiens, UniProt P10721); assay: Binding affinity to wild-type human partial length KIT (I571 to D952 residues) expressed in bacterial expression system assessed as residual binding level at 1 uM by Kinomescan method relative to control
[2] = Cmax in Sprague-Dawley rat at 10 mg/kg, po; type: ADME, organism-based; set-up: dose 10 mg/kg, route oral; details: in vivo
Summary of the method: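 Male Sprague-Dawley rats, 6–8 weeks old and fasted overnight, dosed IV at 1 mg/kg or PO at 10 mg/kg. Formulation was 5% DMSO/40% PEG400/55% saline (1 mg/mL). Jugular blood collected on heparin from 1 min to 8 h (IV) or 5 min to 24 h (PO). Plasma separated by centrifugation at 2–8 °C and stored at −80 °C.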

[3] = system: NCI-H1703; assay: Induction of apoptosis in human NCI-H1703 cells assessed as cleaved PARP expression level at 0.3 to 10 uM after 72 hrs by Western blot analysis; type: functional, cell-based
Summary of the method: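 Cells exposed to compound or DMSO for the stated periods, then lysed and immunoblotted for PARP and caspase-3 cleavage, with β-actin as loading control. NCI-H1703 stimulation used PDGF AA at 100 ng/mL.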

[4] = molecular target: Mitogen-activated protein kinase 12 (Homo sapiens) (UniProt P53778); assay: Binding affinity to wild-type human full length p38-gamma (M1 to L367 residues) expressed in mammalian expression system assessed as residual binding level at 1 uM by Kinomescan method relative to control
Summary of the method: (§1)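 KINOMEscan competition binding against 468 purified kinases/mutants, test compound at 1 µM; residual binding relative to control.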

[5] = molecular target: Mitogen-activated protein kinase 3 (Homo sapiens) (UniProt P27361); assay: Binding affinity to wild-type human full length ERK1 (M1 to P379 residues) expressed in bacterial expression system assessed as residual binding level at 1 uM by Kinomescan method relative to control
Summary of the method: (§2)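 Single-concentration (1 μM) competition-binding screen run by KINOMEscan against a panel of 468 purified kinases and mutants. The read-out is the relative binding activity of the test compound to each kinase.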

[6] = molecular target: Fibroblast growth factor receptor 1 (Homo sapiens) (UniProt P11362); assay: Binding affinity to wild-type human partial length FGFR1 (P357 to V669 residues) expressed in bacterial expression system assessed as residual binding level at 1 uM by Kinomescan method relative to control
[7] = system: Mast/stem cell growth factor receptor Kit (Homo sapiens), P10721 [D816H]; assay: Binding affinity to human partial length KIT D816H mutant (I571 to D952 residues) expressed in mammalian expression system assessed as residual binding level at 1 uM by Kinomescan method relative to control
Summary of the method: (§3)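 Kinome-wide single-concentration binding screen (KINOMEscan) at 1 μM against a panel of 468 purified kinases and mutants. Read-out is relative binding of each kinase compared with control. Selectivity across the panel was summarised as an S(10) score.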

[8] = molecular target: Epithelial discoidin domain-containing receptor 1 (Homo sapiens, UniProt Q08345); assay: Inhibition of DDR1 (unknown origin) using poly(4:1 Glu,Tyr) peptide as substrate preincubated for 1 hr followed by addition of ATP and measured after 30 mins by ADP-Glo bioluminescence assay
[9] = molecular target: Maternal embryonic leucine zipper kinase (Homo sapiens) (UniProt Q14680); assay: Binding affinity to wild-type human full length MELK (M1 to V651 residues) expressed in bacterial expression system assessed as residual binding level at 1 uM by Kinomescan method relative to control; summary of the method: as §1
[10] = molecular target: Serine/threonine-protein kinase STK11 (Homo sapiens) (UniProt Q15831); assay: Binding affinity to wild-type human full length LKB1 (M1 to Q433 residues) expressed in bacterial expression system assessed as residual binding level at 1 uM by Kinomescan method relative to control; summary of the method: as §2
[11] = molecular target: Epidermal growth factor receptor (Homo sapiens) (UniProt P00533); assay: Binding affinity to wild-type human partial length EGFR (R669 to V1011 residues) expressed in bacterial expression system assessed as residual binding level at 1 uM by Kinomescan method relative to control
[12] = molecular target: Phosphatidylinositol 4-kinase beta (Homo sapiens) (UniProt Q9UBF8); assay: Binding affinity to wild-type human full length PIK4CB (M1 to M828 residues) expressed in mammalian expression system assessed as residual binding level at 1 uM by Kinomescan method relative to control
Summary of the method: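 Single-concentration KINOMEscan (DiscoverX) binding screen at 1 μM against a panel of 468 purified kinases and mutants. The read-out is binding relative to control.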

[13] = molecular target: Inhibitor of nuclear factor kappa-B kinase subunit epsilon (Homo sapiens) (UniProt Q14164); assay: Binding affinity to wild-type human full length IKK-epsilon (M1 to V716 residues) expressed in mammalian expression system assessed as residual binding level at 1 uM by Kinomescan method relative to control; summary of the method: as §2
[14] = system: Phosphatidylinositol 4,5-bisphosphate 3-kinase catalytic subunit alpha isoform (Homo sapiens), P42336 [E545A]; assay: Binding affinity to human partial length PIK3CA E545A mutant (R108 to N1068 residues) expressed in mammalian expression system assessed as residual binding level at 1 uM by Kinomescan method relative to control; summary of the method: as §3
[15] = molecular target: Dual specificity mitogen-activated protein kinase kinase 6 (Homo sapiens) (UniProt P52564); assay: Binding affinity to wild-type human partial length MEK6 (K36 to D334 residues) expressed in bacterial expression system assessed as residual binding level at 1 uM by Kinomescan method relative to control
[16] = molecular target: Myosin light chain kinase family member 4 (Homo sapiens) (UniProt Q86YV6); assay: Binding affinity to wild-type human partial length MYLK4 (V79 to S380 residues) expressed in bacterial expression system assessed as residual binding level at 1 uM by Kinomescan method relative to control
[17] = molecular target: Serine/threonine-protein kinase PAK 3 (Homo sapiens) (UniProt O75914); assay: Binding affinity to wild-type human full length PAK3 (M1 to R544 residues) expressed in bacterial expression system assessed as residual binding level at 1 uM by Kinomescan method relative to control; summary of the method: as §1
[18] = molecular target: Hepatocyte growth factor receptor (Homo sapiens) (UniProt P08581); assay: Binding affinity to wild-type human partial length MET (D1010 to S1367 residues) expressed in bacterial expression system assessed as residual binding level at 1 uM by Kinomescan method relative to control
[19] = molecular target: Serine/threonine-protein kinase pim-1 (Homo sapiens) (UniProt P11309); assay: Binding affinity to wild-type human partial length PIM1 (A15 to K313 residues) expressed in bacterial expression system assessed as residual binding level at 1 uM by Kinomescan method relative to control
[20] = molecular target: Serine/threonine-protein kinase PAK 6 (Homo sapiens) (UniProt Q9NQU5); assay: Binding affinity to wild-type human partial length PAK6 (N298 to C681 residues) expressed in bacterial expression system assessed as residual binding level at 1 uM by Kinomescan method relative to control
[21] = molecular target: TGF-beta receptor type-1 (Homo sapiens) (UniProt P36897); assay: Binding affinity to wild-type human partial length TGFBR1 (D179 to M503 residues) expressed in bacterial expression system assessed as residual binding level at 1 uM by Kinomescan method relative to control

## Cc1ccc(NC(=O)c2ccc(CN(CCN(C)C)C(=O)c3cccnc3)cc2)cc1Nc1nccc(-c2cccnc2)n1
[1]
  Activity: 2.2%
[2]
  Cmax: 28.9 ng/mL
[3]
  Activity: inactive
[4]
  Activity: 69%
[5]
  Activity: 95%
[6]
  Activity: 98%
[7]
  Activity: 100%
[8]
  pIC50: 5.61
[9]
  Activity: 84%
[10]
  Activity: 99%
[11]
  Activity: 73%
[12]
  Activity: 100%
[13]
  Activity: 100%
[14]
  Activity: 63%
[15]
  Activity: 100%
[16]
  Activity: 76%
[17]
  Activity: 40%
[18]
  Activity: 90%
[19]
  Activity: 98%
[20]
  Activity: 90%
[21]
  Activity: 100%
